Screens as filed in PubChem BioAssay.
Rows were chosen to be rich in hits. Some 3.9% of all compounds tested hit in one or more screens of this group.
OX1R antag-1 = antagonists of human orexin 1 receptor; O43613; inhibition, % at 5 µM; 0.43% of 330,000 active; CHO/OX1R cells, Fluo-8 calcium fluorescence, orexin A;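 active = inhibition above its plate's threshold, mean inhibition of all tested compounds on the plate plus 3 SD, cut at about 37% in these data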;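 also: 0% = orexin A challenge wells and 100% = SB-334867-A antagonist wells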
Target sequence (O43613 whole entry, looked up): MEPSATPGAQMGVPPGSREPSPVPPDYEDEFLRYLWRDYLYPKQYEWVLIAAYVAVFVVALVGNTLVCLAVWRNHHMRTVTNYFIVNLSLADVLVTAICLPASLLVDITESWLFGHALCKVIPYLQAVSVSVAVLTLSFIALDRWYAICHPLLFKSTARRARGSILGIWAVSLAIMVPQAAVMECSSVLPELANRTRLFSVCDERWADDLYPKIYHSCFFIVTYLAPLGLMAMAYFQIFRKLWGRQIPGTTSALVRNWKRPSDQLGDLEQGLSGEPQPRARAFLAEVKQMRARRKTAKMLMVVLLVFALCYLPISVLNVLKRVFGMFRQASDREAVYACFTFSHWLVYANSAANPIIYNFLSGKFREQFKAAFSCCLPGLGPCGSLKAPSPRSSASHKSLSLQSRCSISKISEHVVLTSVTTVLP
TAAR1 agonist = human TAAR1 agonism; CHO RD-HGA16 TAAR1, Fluo-8 calcium fluorescence; vehicle wells 0%, saturating PEA agonist 100%; activation, % at 3 µM; 0.99% of 360,000 active;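 active = activation above the mean activation of all test compounds in the run plus 3 SD, cut at about 38% in these data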
Target sequence (Q96RJ0 whole entry, looked up): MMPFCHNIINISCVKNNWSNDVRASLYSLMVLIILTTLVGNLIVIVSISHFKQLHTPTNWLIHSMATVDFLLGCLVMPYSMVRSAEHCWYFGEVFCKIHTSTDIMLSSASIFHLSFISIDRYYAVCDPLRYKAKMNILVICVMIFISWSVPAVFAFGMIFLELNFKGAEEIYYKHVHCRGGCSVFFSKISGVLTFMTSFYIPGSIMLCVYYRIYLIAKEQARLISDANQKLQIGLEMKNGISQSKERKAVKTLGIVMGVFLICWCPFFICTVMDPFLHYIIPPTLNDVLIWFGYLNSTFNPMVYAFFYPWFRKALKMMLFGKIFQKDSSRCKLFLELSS
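Assay system: CHO-derived RD-HGA16 cells with stable Gα16 and human TAAR1; timing: 17-24 h seeding, 75 min 37 °C dye, 30 min RT; read-out: % activation from peak over basal fluorescence ratio, DMSO-to-PEA scaled; measured by: kinetic Fluo-8 calcium fluorescence; benchmarks: low control DMSO, high control PEA (EC100); doses: 3 µM single concentration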
CHO parental Ca = counter-screen for OX1R antagonists: effect in parental CHO cells; AID 463079; 0.63% of 330,000 active; parental CHO-K1, ATP-induced calcium, Fluo-8 fluorescence; inhibition, % at 5.6 µM;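 active = inhibition above that plate's mean sample inhibition plus 3 SD, cut at about 26% in these data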;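 also: 0% = ATP-challenged DMSO wells and 100% = DMSO wells without ATP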
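Test system: untransfected parental CHO cell line; also added: ATP stimulus; dosing: 5.6 µM, single dose; signal: calcium-sensitive Fluo-8 fluorescence; measure: percent inhibition of ATP-evoked calcium rise, normalized to controls; benchmarks: low control ATP plus DMSO, high control DMSO only; replication: one well per compound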
TAAR1 antag = human TAAR1 antagonism | Q96RJ0 | CHO RD-HGA16 TAAR1, Fluo-8 calcium fluorescence, antagonist | inhibition, % at 3 µM | 1.5% of 360,000 active;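 active = inhibition above a per-plate cutoff, the mean inhibition of test compounds on that plate plus 3 SD, cut at about 49% in these data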;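 also: 0% = DMSO plus EC80 beta-PEA response and 100% = DMSO alone without agonist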
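System: RD-HGA16 CHO cells with stable hTAAR1 and Gα16 | Probe or stimulus: EC80 β-phenethylamine stimulus | Dosing: 3 µM, single point | Times: Dye loading 75 min at 37 °C, then 30 min room temperature | Measured by: Fluo-8 calcium-sensitive fluorescence | Read-out basis: % inhibition of agonist calcium response | Replicates: n of 1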
OX1R antag-2 = blocks the human orexin 1 receptor; O43613; OX1R-expressing cells, FRET antagonist read-out; inhibition, % at 6.6 µM; 1.8% of 330,000 active; AID 485270; in the data active = inhibition mostly above about 38%, no sharp cut-off; inactive = mostly below about 40%;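 also: 0% = agonist challenge alone and 100% = reference antagonist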
TAAR1 ag confirm = human TAAR1 agonism, confirmed; 82% of 2,400 active; CHO RD-HGA16 TAAR1, Fluo-8 calcium fluorescence; scaled: DMSO 0%, maximal phenethylamine 100%; AID 651783; shares compounds with TAAR1 agonist; activation, % at 3 µM;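 active = activation above a cutoff set at the run's mean compound activation plus 3 SD, cut at about 39% in these data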
Ga16 ag counter = nonselective agonist in parental cells, TAAR1 agonist counter-screen | shares compounds with TAAR1 agonist | CHO-Ga16 parental, Fluo-8 calcium fluorescence; normalized to maximal ATP response, DMSO zero | activation, % at 3 µM | 50% of 2,400 active;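 active = activation above the run cutoff, the mean activation over all tested wells plus 3 SD, cut at about 12% in these data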;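 also: 0% = DMSO wells and 100% = maximal ATP response on the peak over basal ratio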
TAAR1 desens = counter-screen for human TAAR1 agonists: agonists that desensitize TAAR1; shares compounds with TAAR1 agonist; CHO RD-HGA16 hTAAR1, Fluo-8 calcium, beta-PEA response inhibition; inhibition, % at 3 µM; 46% of 2,400 active; AID 651951;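 active = inhibition above the run cutoff, the mean inhibition of all test compounds plus 3 SD, cut at about 49% in these data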;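 also: beta-PEA stimulus applied at its EC80; loss of beta-PEA calcium signal after compound pretreatment read as receptor desensitization; 0% = DMSO with beta-PEA at EC80 and 100% = DMSO alone without agonist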
Ga16 antag count = nonselective Ga16 antagonist in TAAR1 agonist counter-screen | inhibition, % at 3 µM | 39% of 2,400 active | shares compounds with TAAR1 agonist | CHO-Ga16 ATP-induced calcium, Fluo-8 fluorescence | AID 651952;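 active = inhibition above the plate's mean compound inhibition plus 3 SD, computed per plate, cut at about 22% in these data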;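 also: 0% = EC80 ATP with DMSO and 100% = DMSO wells without ATP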
Numbers without * were called inactive; . = not tested or not shown.

SMILES | OX1R antag-1 | TAAR1 agonist | CHO parental Ca | TAAR1 antag | OX1R antag-2 | TAAR1 ag confirm | Ga16 ag counter | TAAR1 desens | Ga16 antag count
CCn1c(C)nc2cc(NC(=O)Nc3cccc(C(C)=O)c3)ccc21 | -42 | 1 | -6 | 0 | -4 | . | . | . | .
CC1(C)CC(NC(=O)C2CCN(S(=O)(=O)c3ccc(Cl)c(C(F)(F)F)c3)CC2)CC(C)(C)N1 | . | 1 | . | -7 | . | . | . | . | .
CC(C=NN=C1C(=O)Nc2ccccc21)=Cc1ccccc1 | . | 4 | . | -13 | . | . | . | . | .
CCSc1nc(N)c2c(C)c(C)sc2n1 | -31 | 12 | -5 | -2 | 34 | . | . | . | .
O=C(CCCc1ccccc1)Nc1cccc2c1CCCC2 | -18 | 55* | -4 | 71* | 17 | 6 | 5 | 9 | 18
O=C(O)C1C2C=CC(C2)C1C(=O)NCCc1cccc(Cl)c1 (stereo unspecified) | -4 | . | -9 | . | 16 | . | 1 | . | 10
OC[C@@H]1CN(Cc2cccnc2)C[C@H](n2cnc3c(N4CCN(c5ccccc5)CC4)ncnc32)O1 | . | 6 | . | -22 | . | . | . | . | .
CC1=CC2=NC(=O)/C(=C\c3cc(C)n(-c4ccc(F)cc4)c3C)C(=N)N2O1 | -28 | 43* | -8 | 87* | 15 | 5 | 8 | 50* | 38*
NC(CCc1ccccc1)c1csc(NC(=O)Nc2cccc(C(F)(F)F)c2)n1 (stereo unspecified) | . | 49* | . | 36 | . | 39* | 19* | 35 | 40*
O=C(Nc1ccccc1N1CCCC1)c1ccc([N+](=O)[O-])o1 | -34 | -1 | -19 | -13 | 47 | . | . | . | .
CCCCOc1ccc(CSC(=N)N)cc1Cl | -31 | 100* | 1 | 1 | -5 | 109* | 55* | 61* | 27*
CCc1ccc(C(O)c2ncc(-c3cccc4ccccc34)[nH]2)cc1 (stereo unspecified) | . | 4 | . | 14 | . | . | . | . | .
Cc1cc(O)cc(=O)n1-c1ccc(Cl)c(C(F)(F)F)c1 | . | 1 | . | 2 | . | . | . | . | .
COc1cccc(Nc2nc(C(N)c3ccccc3Cl)cs2)n1 (stereo unspecified) | . | 23 | . | 19 | . | . | . | . | .
Cc1[nH]n(-c2ccccc2)c(=O)c1C=NCCc1ccccc1 | 1 | 59* | -8 | 45 | 23 | 91* | 0 | 41 | 2
COc1ccc(Nc2cc(C)nc(N3CCOCC3)n2)cc1 | -7 | 49* | -6 | 3 | 20 | 70* | 5 | 38 | 6
C=CCC[C@@H](Cc1ccc(F)cc1)C(=O)OC[C@H](Cc1c[nH]c2ccccc12)NC(=O)[C@@H](CC=C)CC(=O)NCCO | 28 | 74* | 7 | 80* | 6 | 52* | 30* | 76* | 51*
CCOc1ccc(-c2c(C(=O)N/N=C/c3ccoc3)nnn2-c2nonc2N)cc1 | -2 | 92* | -1 | -20 | 8 | 66* | 29* | 6 | 10
O=C(O)C1CCCCC1C(=O)NCCc1cccc(Cl)c1 (stereo unspecified) | -3 | 90* | -3 | 68* | 14 | 88* | 2 | 70* | -1
Cn1cc(CCOCc2ccccc2)c2ccccc21 | . | -1 | . | -13 | . | . | . | . | .
O=C(O)CCC(=O)Nc1ccc(-c2nc3ccc(C(=O)c4ccccc4)cc3[nH]2)cc1 | -12 | 15 | -1 | -3 | 5 | . | . | . | .
CCCOc1ccc(-c2c(C(=O)N/N=C(\C)c3cccs3)nnn2-c2nonc2N)cc1 | -22 | 53* | -13 | -20 | 7 | 56* | 22* | 2 | 4
CCOC(=O)C1=C(C(=O)OCC)C2N(Cc3ccc(C#N)cc3)c3ccccc3[C@@]23C[C@@H](C(=O)OC)N(S(=O)(=O)c2c(C)noc2C)C3=N1 (stereo partly specified) | . | 0 | . | 7 | . | . | . | . | .
CCOc1ccc(NS(=O)(=O)c2ccc(C(=O)NCC3(N4CCCCC4)CCCCC3)cc2)cc1 | 20 | 19 | 7 | 14 | 2 | . | . | . | .
C=CCn1c(SCC(=O)N(CC)c2c(N)n(Cc3ccccc3)c(=O)[nH]c2=O)nnc1-c1ccccc1OC | . | 877* | . | -1 | . | 5 | 2 | -5 | 1
SMILES | OX1R antag-1 | TAAR1 agonist | CHO parental Ca | TAAR1 antag | OX1R antag-2 | TAAR1 ag confirm | Ga16 ag counter | TAAR1 desens | Ga16 antag count
COc1ccc(/C=N/NC(=O)c2nnn(-c3nonc3N)c2-c2cccc(OC)c2)cc1 | -8 | 149* | -17 | 75* | 29 | 121* | 86* | 72* | 32*
Cc1ccc(OCCN2CCC2(C)C(=O)Nc2ccc3c(c2)OCCO3)cc1 (stereo unspecified) | . | 5 | . | -21 | . | . | . | . | .
OCc1ccccc1SSc1ccccc1CO | -10 | 58* | -9 | -4 | 3 | 32 | 19* | 7 | 5
COc1ccc(Br)cc1C(=O)Nc1cccc(-c2nnc(-c3ccco3)o2)c1 | -13 | 12 | 1 | 24 | 5 | . | . | . | .
CC(C)N1CCCC(C)(C(=O)Nc2cccc(Oc3ccccc3)c2)C1 (stereo unspecified) | . | -1 | . | -11 | . | . | . | . | .
O=C1Nc2ccccc2Nc2ccc([N+](=O)[O-])cc21 | -20 | 5 | 10 | -11 | 11 | . | . | . | .
Cc1sc(NC(=O)CSc2nnc(COc3ccccc3)n2C)c(C#N)c1C | 1 | 53* | 28 | 47 | 7 | 11 | 4 | 19 | 8
O=C(C[n+]1cc(-c2ccc(Cl)cc2)n2c1CCC2)N1c2ccccc2Sc2ccccc21 | -14 | 0 | -4 | -18 | 12 | . | . | . | .
CCOC(=O)c1nn(-c2ccc(C)c(Cl)c2)c(=O)c(C#N)c1C | -36 | 2 | -18 | -4 | 28 | . | . | . | .
COc1cc(C(c2sc3nc(C)nn3c2O)N2CCc3ccccc3C2)cc(OC)c1OC (stereo unspecified) | -18 | 45* | -8 | -43 | 0 | 45* | 0 | 13 | 11
COc1ccc(C(=O)CC(=O)C(=O)NCCc2cccc(C)c2)cc1 | -7 | 84* | -4 | 80* | 23 | 94* | 2 | 84* | 0
COc1ccc(OC)c(NC(=O)C2(C)CCN2CCOc2ccccc2)c1 (stereo unspecified) | . | 13 | . | -40 | . | . | . | . | .
